Source: ChEMBL document CHEMBL3259624, “Netamines H-N, tricyclic alkaloids from the marine sponge Biemna laboutei and their antimalarial activity” (J Nat Prod, 2014)
Activity calls are given as the source filed them. No cut-off for these calls is given here.

Legend:
KB [1] = assay: Cytotoxicity against human KB cells at 1 uM after 72 hrs; format: functional, cell-based
Method in brief: (§1)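 KB cells exposed to compounds for 72 h, with DMSO-only cells as control. Proliferation was read with CellTiter 96 Aqueous One reagent and expressed as % inhibition of proliferation relative to the DMSO control, as mean ± SE of triplicate.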

Plasmodium falciparum = assay: Antiplasmodial activity against Plasmodium falciparum by LDH assay; format: functional, organism-based
KB [2] = assay: Cytotoxicity against human KB cells after 72 hrs; format: functional, cell-based; method in brief: as §1

| SMILES | Activity (KB [1]) | IC50 (Plasmodium falciparum) [µM] | IC50 (KB [2]) [nM] |
| --- | --- | --- | --- |
| CCC[C@@H]1C[C@@H]2CC[C@@H]3NC(N)=NC(=C1CC)[C@H]23 (relative stereo) | inactive | 2.4 |  |
| CCC/C=C\CC1=C2N=C(N)N[C@H]3CC[C@@H](C[C@H]1C)[C@@H]23 (relative stereo) |  |  | 1000 |
| CCC/C=C\C[C@@H]1c2nc(N)nc3c2[C@@H](CC3)C[C@H]1C | inactive |  |  |
| CCC/C=C\C[C@H]1c2nc(N)nc3c2[C@@H](CC3)C[C@H]1CCC | inactive |  |  |
| CCCCCCC1=C2N=C(N)N[C@H]3CC[C@@H](C[C@H]1CCC)[C@@H]23 | inactive |  |  |
| CC/C=C/C1=C2N=C(N)N[C@H]3CC[C@@H](C[C@@H]1C)[C@@H]23 | inactive |  |  |
| CCC/C=C\C[C@@H]1c2nc(N)nc3c2[C@@H](CC3)C[C@H]1CCC (relative stereo) | inactive |  |  |
| CCC/C=C\C[C@H]1c2nc(N)nc3c2[C@@H](CC3)C[C@H]1C | inactive | 20.7 |  |
| CCCC[C@@H]1c2nc(N)nc3c2[C@@H](CC3)C[C@H]1CCC | inactive |  |  |
